Assay [1] deals with T1, Histone acetyltransferase p300 (Homo sapiens, UniProt Q09472). In words: Inhibition of HAT p300-mediated […] assessed as residual activity at 1 mM using H4(1-20) and [14C]-acetyl CoA by scintillation counting; values are per cent of control.
For assay [2], the target named is T2, Protein arginine N-methyltransferase 1 (Homo sapiens, UniProt Q99873). The assay can be described thus: Inhibition of His6x-tagged PRMT1-mediated arginine methylation expressed in Escherichia coli BL21 (DE3) assessed as residual activity at 500 uM using H4(1-20) and [14C]-AdoMet by scintillation counting.
Target sequence in this assay (Q99873 whole entry, looked up): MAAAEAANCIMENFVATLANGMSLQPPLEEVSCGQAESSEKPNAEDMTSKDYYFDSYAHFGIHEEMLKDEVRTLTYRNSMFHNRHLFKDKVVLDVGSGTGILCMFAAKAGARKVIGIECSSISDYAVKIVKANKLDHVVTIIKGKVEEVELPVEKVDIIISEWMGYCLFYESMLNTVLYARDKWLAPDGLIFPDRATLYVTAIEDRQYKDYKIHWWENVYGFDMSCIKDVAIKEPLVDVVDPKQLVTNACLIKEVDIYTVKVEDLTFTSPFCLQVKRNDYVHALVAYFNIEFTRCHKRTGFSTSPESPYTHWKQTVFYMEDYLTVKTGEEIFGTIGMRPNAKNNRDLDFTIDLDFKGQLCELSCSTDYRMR
The target in assay [3] is T2, Protein arginine N-methyltransferase 1. The assay can be described thus: Inhibition of His6x-tagged PRMT1-mediated protein arginine methylation expressed in Escherichia coli BL21 (DE3) assessed as retained fractional activity of enzyme at 100 uM using H4(1-20) and [14C]-AdoMet by scintillation counting. Further details: scale not given: the % may be the effect or the level left. In outline: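 His6x-PRMT1 (0.1 μM) with 2 μM H4(1-20) and 5 μM [14C]-AdoMet, compound at 100 μM or absent, 30 °C in 50 mM HEPES pH 8.0, 0.5 mM DTT, 1 mM EDTA, 50 mM NaCl. Substrates and compound preincubated 5 min before enzyme addition. Quenched on P81 paper, NaHCO3 wash, methylated product counted by liquid scintillation.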
Target sequence in this assay (Q99873 whole entry, looked up): as above

For assay [4] the target is unchanged. In words: Inhibition of His6x-tagged PRMT1-mediated protein arginine methylation expressed in Escherichia coli BL21 (DE3) using H4(1-20) and [14C]-SAM by scintillation counting.
Target sequence in this assay (Q99873 whole entry): as the sequence (Q99873 whole entry, looked up) above
The target is the same in assay [5]. The assay can be described thus: Inhibition of His6x-tagged PRMT1-mediated protein arginine methylation expressed in Escherichia coli BL21 (DE3) using GAR R4 peptide and [14C]-AdoMet by scintillation counting.
Target sequence in this assay (Q99873 whole entry): as the sequence (Q99873 whole entry, looked up) above
For assay [6], the target named is Protein arginine N-methyltransferase 3 (Homo sapiens, UniProt O60678). In words: Inhibition of His6x-tagged PRMT3-mediated arginine methylation expressed in Escherichia coli BL21 (DE3) using GAR R4 peptide and [14C]-SAM by scintillation counting. The procedure, abridged:
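His6x-PRMT3 expressed in E. coli BL21(DE3), Ni-NTA purified; 0.1 μM enzyme, 2 μM R4 peptide, 5 μM [14C]-SAM, varied inhibitor, 30 °C in 50 mM HEPES pH 8.0, 0.5 mM DTT, 1 mM EDTA, 50 mM NaCl; 5 min preincubation before enzyme. P81 filter capture, liquid scintillation; IC50 = inhibitor concentration giving half-maximal activity.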

Assay [7] addresses T3, Histone-arginine methyltransferase CARM1 (Mus musculus, UniProt Q9WVG6).
T3 sequence (Q9WVG6 whole entry): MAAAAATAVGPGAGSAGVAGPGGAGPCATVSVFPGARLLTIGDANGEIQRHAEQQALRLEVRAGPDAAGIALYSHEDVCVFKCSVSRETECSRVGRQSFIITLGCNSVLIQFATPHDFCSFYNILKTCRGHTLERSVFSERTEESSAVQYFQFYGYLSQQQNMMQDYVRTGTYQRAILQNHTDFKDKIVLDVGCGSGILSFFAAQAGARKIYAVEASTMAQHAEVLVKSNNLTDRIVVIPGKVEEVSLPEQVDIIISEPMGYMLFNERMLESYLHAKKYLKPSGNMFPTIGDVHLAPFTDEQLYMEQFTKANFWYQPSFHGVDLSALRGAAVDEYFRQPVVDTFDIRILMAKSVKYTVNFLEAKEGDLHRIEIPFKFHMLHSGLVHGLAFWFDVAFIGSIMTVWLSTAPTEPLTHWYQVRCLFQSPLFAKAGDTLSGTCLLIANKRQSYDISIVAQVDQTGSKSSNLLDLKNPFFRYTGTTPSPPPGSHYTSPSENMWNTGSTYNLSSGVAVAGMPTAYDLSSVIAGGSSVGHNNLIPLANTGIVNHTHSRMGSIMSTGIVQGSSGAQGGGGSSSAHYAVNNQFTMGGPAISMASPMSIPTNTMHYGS
The assay can be described thus: Inhibition of mouse GST-tagged CARM1-mediated arginine methylation expressed in Escherichia coli BL21 (DE3) using H3(1-31) and [14C]-SAM by scintillation counting. The procedure, abridged:
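GST-tagged mouse CARM1 from E. coli BL21(DE3), glutathione-agarose purified; 5 μM enzyme, 1 mM H3(1-31), 30 μM [14C]-SAM, inhibitor up to 500 μM, 30 °C in 50 mM HEPES pH 8.0, 0.5 mM DTT, 1 mM EDTA, 50 mM NaCl. P81 filter capture, liquid scintillation counting.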

In assay [8] the target is Protein arginine N-methyltransferase 6 (Homo sapiens, UniProt Q96LA8). The assay can be described thus: Inhibition of His6x-tagged PRMT6-mediated arginine methylation expressed in Escherichia coli BL21 (DE3) using H3(1-31) peptide and [14C]-SAM by scintillation counting. In outline:
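His6x-PRMT6 from E. coli BL21(DE3), Ni-NTA purified; 0.5 μM enzyme, 10 μM H3(1-31), 5 μM [14C]-SAM and varied inhibitor at 30 °C in HEPES pH 8.0 buffer with DTT, EDTA, NaCl; 5 min preincubation before enzyme. Product captured on P81 paper, counted by liquid scintillation; IC50 taken at half-maximal activity.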

Assay [9] addresses T1, Histone acetyltransferase p300. The assay can be described thus: Inhibition of HAT p300-mediated […] using H4(1-20) and [14C]-acetyl CoA by scintillation counting. In outline: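 Recombinant p300 HAT domain (1287-1666), 20 nM, with 10 μM H4(1-20) and 10 μM [14C]-acetyl CoA plus increasing inhibitor in 50 mM HEPES pH 8.0, 50 mM NaCl, 0.5 mM DTT, 1 mM EDTA; 10 min at 30 °C. Quenched on P81 filter paper, acetylated product counted by liquid scintillation; fractional activity plotted against inhibitor concentration.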

Assay [10] addresses T2, Protein arginine N-methyltransferase 1. The assay can be described thus: Inhibition of His6x-tagged PRMT1-mediated arginine methylation expressed in Escherichia coli BL21 (DE3) assessed as residual activity at 100 uM using H4(1-20) and [14C]-AdoMet by scintillation counting; values are per cent of control.
Target sequence in this assay (Q99873 whole entry, looked up): as the sequence (Q99873 whole entry, looked up) above

The source made the active and inactive calls. No cut-off for these calls is given here.

T1 sequence (Q09472 whole entry): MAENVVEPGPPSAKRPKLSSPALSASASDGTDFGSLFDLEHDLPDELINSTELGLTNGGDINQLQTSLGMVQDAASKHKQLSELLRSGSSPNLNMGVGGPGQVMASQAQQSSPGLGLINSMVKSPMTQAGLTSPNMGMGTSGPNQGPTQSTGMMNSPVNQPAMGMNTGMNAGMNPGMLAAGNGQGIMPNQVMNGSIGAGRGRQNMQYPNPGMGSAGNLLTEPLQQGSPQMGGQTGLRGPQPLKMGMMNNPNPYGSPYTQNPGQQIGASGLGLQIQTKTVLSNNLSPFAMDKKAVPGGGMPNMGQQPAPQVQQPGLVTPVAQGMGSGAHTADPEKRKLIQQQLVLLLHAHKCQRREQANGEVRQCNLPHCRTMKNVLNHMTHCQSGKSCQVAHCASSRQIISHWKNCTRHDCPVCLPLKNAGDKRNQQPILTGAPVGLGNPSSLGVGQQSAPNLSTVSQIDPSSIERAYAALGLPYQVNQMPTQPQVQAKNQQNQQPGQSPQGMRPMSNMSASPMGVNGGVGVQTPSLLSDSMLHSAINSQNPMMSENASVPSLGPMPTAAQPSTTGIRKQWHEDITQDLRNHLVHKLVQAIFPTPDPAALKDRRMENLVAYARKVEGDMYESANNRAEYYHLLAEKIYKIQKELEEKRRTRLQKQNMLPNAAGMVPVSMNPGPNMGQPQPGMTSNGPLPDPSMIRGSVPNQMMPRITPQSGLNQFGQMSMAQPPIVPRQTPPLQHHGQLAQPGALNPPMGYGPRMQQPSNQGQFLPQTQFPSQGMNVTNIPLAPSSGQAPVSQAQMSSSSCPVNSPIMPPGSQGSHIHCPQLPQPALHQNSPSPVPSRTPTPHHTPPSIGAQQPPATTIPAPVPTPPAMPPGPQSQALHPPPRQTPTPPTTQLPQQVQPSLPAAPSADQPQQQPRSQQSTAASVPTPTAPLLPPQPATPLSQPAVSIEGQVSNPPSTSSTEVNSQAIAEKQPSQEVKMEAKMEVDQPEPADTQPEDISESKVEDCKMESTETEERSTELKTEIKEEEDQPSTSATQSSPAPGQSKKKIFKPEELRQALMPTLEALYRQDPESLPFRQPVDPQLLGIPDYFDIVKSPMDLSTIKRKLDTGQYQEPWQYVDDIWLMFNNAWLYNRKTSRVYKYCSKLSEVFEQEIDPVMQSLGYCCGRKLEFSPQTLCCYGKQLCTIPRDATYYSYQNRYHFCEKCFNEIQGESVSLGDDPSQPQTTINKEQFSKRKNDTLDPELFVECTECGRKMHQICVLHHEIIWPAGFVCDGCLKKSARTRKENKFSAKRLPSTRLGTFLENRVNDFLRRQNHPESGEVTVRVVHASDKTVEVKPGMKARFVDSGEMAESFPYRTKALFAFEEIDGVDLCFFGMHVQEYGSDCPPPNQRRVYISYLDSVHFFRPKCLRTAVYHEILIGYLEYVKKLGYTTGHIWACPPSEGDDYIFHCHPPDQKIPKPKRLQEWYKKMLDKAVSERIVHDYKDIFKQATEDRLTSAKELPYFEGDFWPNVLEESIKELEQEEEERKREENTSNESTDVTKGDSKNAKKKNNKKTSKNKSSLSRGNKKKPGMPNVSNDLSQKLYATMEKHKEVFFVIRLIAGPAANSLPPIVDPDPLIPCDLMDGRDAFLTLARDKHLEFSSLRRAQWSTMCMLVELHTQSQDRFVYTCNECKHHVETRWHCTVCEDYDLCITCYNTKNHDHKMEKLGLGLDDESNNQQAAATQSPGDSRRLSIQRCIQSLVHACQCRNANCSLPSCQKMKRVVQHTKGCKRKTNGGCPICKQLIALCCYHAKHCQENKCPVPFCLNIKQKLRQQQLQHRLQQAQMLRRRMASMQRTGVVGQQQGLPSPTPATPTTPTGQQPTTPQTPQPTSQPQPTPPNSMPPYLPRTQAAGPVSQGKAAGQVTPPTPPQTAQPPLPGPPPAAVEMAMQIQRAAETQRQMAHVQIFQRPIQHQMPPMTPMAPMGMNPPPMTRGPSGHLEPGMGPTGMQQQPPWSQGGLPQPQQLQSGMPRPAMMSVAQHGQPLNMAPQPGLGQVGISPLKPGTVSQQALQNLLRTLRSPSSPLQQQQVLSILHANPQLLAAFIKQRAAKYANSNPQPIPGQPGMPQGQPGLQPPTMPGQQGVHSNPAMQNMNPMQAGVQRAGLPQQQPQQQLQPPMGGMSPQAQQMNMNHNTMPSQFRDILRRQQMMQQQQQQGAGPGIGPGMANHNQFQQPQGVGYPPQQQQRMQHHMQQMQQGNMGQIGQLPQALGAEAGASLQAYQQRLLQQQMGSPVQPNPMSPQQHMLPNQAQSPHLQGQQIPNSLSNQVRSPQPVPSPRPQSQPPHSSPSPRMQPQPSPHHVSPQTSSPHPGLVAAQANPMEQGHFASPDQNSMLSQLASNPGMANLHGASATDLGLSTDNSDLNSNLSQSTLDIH
Protein arginine N-methyltransferase 3, sequence (O60678 whole entry): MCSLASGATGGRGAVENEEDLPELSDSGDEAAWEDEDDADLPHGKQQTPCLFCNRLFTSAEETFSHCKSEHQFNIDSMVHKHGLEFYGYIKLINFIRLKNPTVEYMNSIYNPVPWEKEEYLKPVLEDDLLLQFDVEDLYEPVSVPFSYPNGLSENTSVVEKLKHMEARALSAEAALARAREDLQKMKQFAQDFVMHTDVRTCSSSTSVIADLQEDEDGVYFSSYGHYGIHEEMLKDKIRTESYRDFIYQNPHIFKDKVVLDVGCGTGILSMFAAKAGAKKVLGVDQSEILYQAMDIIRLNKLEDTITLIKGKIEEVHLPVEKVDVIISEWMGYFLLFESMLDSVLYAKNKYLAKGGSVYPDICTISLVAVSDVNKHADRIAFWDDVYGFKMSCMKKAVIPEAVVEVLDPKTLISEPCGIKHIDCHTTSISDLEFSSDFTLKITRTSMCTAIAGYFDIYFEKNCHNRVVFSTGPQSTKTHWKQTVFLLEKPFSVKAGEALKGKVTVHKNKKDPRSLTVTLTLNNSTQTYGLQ
Protein arginine N-methyltransferase 6, sequence (Q96LA8 whole entry): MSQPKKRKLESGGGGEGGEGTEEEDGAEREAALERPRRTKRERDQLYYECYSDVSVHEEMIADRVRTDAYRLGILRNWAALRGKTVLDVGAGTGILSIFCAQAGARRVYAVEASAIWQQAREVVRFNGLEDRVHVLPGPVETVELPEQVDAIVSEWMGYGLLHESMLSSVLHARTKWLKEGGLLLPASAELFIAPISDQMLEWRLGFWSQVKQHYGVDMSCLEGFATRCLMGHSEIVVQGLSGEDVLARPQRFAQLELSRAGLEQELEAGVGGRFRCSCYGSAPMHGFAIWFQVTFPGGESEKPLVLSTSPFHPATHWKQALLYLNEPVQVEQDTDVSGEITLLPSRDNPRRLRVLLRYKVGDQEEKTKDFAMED

Broadly, the residual activity is the activity still measured, relative to the control. As to `N=C(N)c1ccc(/C=C/c2ccc(C(=N)N)cc2)cc1`, the residual activity in [1] came to 84%.
Consider `COc1cc(C=O)cc(I)c1OS(=O)(=O)c1ccc2ccccc2c1`, for which the inhibition result in [2] was “inactive”.
On the same count and under the same terms, with `NS(=O)(=O)c1ccc(CNc2ccnc3cc4ccccc4cc23)cc1` the entry was “inactive”.
Consider `NS(=O)(=O)c1ccc2c(O)cc(S(N)(=O)=O)cc2c1`, for which, in assay [2], the inhibition result was “inactive”.
Turning to `N#Cc1cccc(C#N)c1Oc1ccc(S(=O)(=O)Nc2ccc(Cl)cc2)cc1`, the Activity in assay [3] worked out at 100%.
Take `O=S(=O)(Oc1c(Br)cc(Br)cc1Br)c1ccc2ccccc2c1`: in assay [2], the inhibition result was “inactive”.
As for `CCOC(=O)c1ccc(N2C(=O)CC(Sc3ccccc3C(=O)O)C2=O)cc1` (stereo not given), the inhibition result in [2] was “inactive”.
Consider `Cn1c(SCC(=O)Nc2ccccc2)nnc1-c1cncc(C#Cc2ccccc2)c1`, for which, in assay [3], the Activity was found to be 100%.
As usually defined, the IC50 is the concentration that inhibits the measured activity by half. On to `O=S(=O)(O)c1cc(O)c2c(/N=N/c3c(S(=O)(=O)O)cc4cc(S(=O)(=O)O)cc(O)c4c3O)cc(S(=O)(=O)O)cc2c1`, for which the figures for the IC50 in assay [4] and in [5] were 72.1 µM and 463 µM, respectively.
Consider `O=S(=O)(Oc1cccc2c(OS(=O)(=O)c3ccccc3)cccc12)c1ccccc1`, for which the inhibition entry in [2] is “inactive”.
The same measure, in the same setting: in the case of `COc1ccc(S(=O)(=O)Oc2ccc3ccccc3c2)c2ccccc12` it was “inactive”; in that of `CCOc1cc(C=O)cc(Br)c1OS(=O)(=O)c1ccc2ccccc2c1`, “inactive”.
On to `CC(=O)Nc1ccc(/N=N/c2c(S(=O)(=O)O)cc3cc(NC(=O)Nc4ccc5c(O)c(/N=N/c6ccccc6)c(S(=O)(=O)O)cc5c4)ccc3c2O)cc1`, for which the IC50 in assay [6] amounted to 7.1 µM; in assay [7], 2 mM; in assay [8], 39.2 µM; in assay [9], 21.3 µM.
As for `Cc1ccc(C(=O)Nc2ccc(S(=O)(=O)O)c3cc(S(=O)(=O)O)cc(S(=O)(=O)O)c23)cc1NC(=O)c1cccc(NC(=O)Nc2cccc(C(=O)Nc3cc(C(=O)Nc4ccc(S(=O)(=O)O)c5cc(S(=O)(=O)O)cc(S(=O)(=O)O)c45)ccc3C)c2)c1` [SURAMIN], the IC50 in [4] was 5.33 µM; in assay [5], 1010 µM.
With `O=C(Nc1cccc2c(S(=O)(=O)O)cccc12)c1ccccc1`, the residual activity in [10] came out at 86.9%.
As for `O=S(=O)(Nc1ccccc1)c1cc(S(=O)(=O)Nc2ccccc2)c2cc(O)ccc2c1`, the inhibition entry in assay [2] was “inactive”.
With `O=C(OC[C@@H]1CO[C@@](Cn2ccnc2)(c2ccc(Cl)cc2Cl)O1)c1ccccc1`, the Activity in assay [3] came to 100%.
`O=Cc1ccc(OS(=O)(=O)c2ccc3ccccc3c2)c(Br)c1`: the inhibition result in [2] was “inactive”.
Same read-out and setting: with `Nc1cc(S(=O)(=O)O)cc2cccc(S(=O)(=O)O)c12` the entry was “inactive”.
Compound `O=C(Nc1ccc2c(O)cc(S(=O)(=O)O)cc2c1)Nc1ccc2c(O)cc(S(=O)(=O)O)cc2c1` came in with an IC50 in [9] of 118 µM.
`CCOc1cc(C=O)ccc1OS(=O)(=O)c1ccc2ccccc2c1`: the inhibition entry in assay [2] was “inactive”.
Regarding `CCOc1ccc(S(=O)(=O)NCCNS(=O)(=O)c2ccc(OCC)c3ccccc23)c2ccccc12`, the inhibition result in [2] is “inactive”.
Regarding `CCOC(=O)[C@H]1CCCN(S(=O)(=O)c2cc(S(=O)(=O)c3ccccc3)cs2)C1`, the Activity in assay [3] worked out at 100%.
In the case of `CC(=O)Nc1cc([N+](=O)[O-])c(N(C)S(=O)(=O)c2ccccc2)c2ccccc12`, the inhibition entry in [2] was “inactive”.
Consider `CNc1ccc2c(O)cc(S(=O)(=O)O)cc2c1`, for which the inhibition result in assay [2] is “inactive”.
Consider `O=C1N=c2ccccc2=C1Nc1ccc(Cc2ccc(NC3=c4ccccc4=NC3=O)cc2)cc1`, for which the Activity in assay [3] stood at 100%.
As to `COc1ccc(S(=O)(=O)Nc2ccc(S(=O)(=O)Nc3cccc4ccccc34)cc2)cc1OC`, the inhibition entry in assay [2] was “inactive”.
Take `Cc1ccccc1Nc1nc(-c2ccccc2)c(C(=O)Nc2cccnc2)s1`: the Activity in [3] came out at 100%.
For the compound `CC(=O)Nc1ccc2cc(S(=O)(=O)O)cc(OS(=O)(=O)c3ccccc3)c2c1`, in assay [10], the residual activity was 71.4%.
As to `O=S(=O)(O)c1cc(O)c2c(S(=O)(=O)O)cc(S(=O)(=O)O)cc2c1`, in assay [2], the inhibition entry is “inactive”.

For the origin of these results see ChEMBL document CHEMBL1268868, “Discovery and mechanistic study of a class of protein arginine methylation inhibitors” (J Med Chem, 2010).
